Results published in ChEMBL document CHEMBL2046280, “Discovery of the novel potent and selective FLT3 inhibitor 1-{5-[7-(3- morpholinopropoxy)quinazolin-4-ylthio]-[1,3,4]thiadiazol-2-yl}-3-p-tolylurea and its anti-acute myeloid leukemia (AML) activities in vitro and in vivo” (J Med Chem, 2012).

How the values were obtained:
[1] = system: HCT-116; assay: Cytotoxicity against FLT3-independent human HCT116 cells after 72 hrs by MTT assay; format: functional, cell-based; conditions: HCT-116, 72 h
Method in brief: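 Adherent lines at 2−5 × 10³ cells/well were allowed to settle 24 h, then the medium was replaced with serial inhibitor dilutions for 72 h. MTT was added for 2−4 h, followed by dissolution in 100% DMSO. OD read at 570 nm. Viability relative to 0.1% DMSO controls; triplicate. Grown in RPMI 1640 or DMEM with 10% FBS, 5% CO₂, 37 °C.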

[2] = system: MV4-11; assay: Cytotoxicity against FLT3-dependent human MV4-11 cells after 72 hrs by MTT assay; format: functional, cell-based; conditions: MV4-11, 72 h
Method in brief: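 Leukemia cells at 1−4 × 10⁴ per well were exposed to increasing inhibitor concentrations for 72 h at 37 °C. MTT was then added for 2−4 h, and cells were lysed with 20% acidified SDS. OD read at 570 nm. Viability relative to 0.1% DMSO controls; triplicate. MV4-11 grown in IMDM, others in RPMI 1640 or DMEM with 10% FBS.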

[3] = target: T1, Receptor-type tyrosine-protein kinase FLT3 (Homo sapiens, UniProt P36888); assay: Inhibition of human FLT3
T1 sequence (P36888 whole entry): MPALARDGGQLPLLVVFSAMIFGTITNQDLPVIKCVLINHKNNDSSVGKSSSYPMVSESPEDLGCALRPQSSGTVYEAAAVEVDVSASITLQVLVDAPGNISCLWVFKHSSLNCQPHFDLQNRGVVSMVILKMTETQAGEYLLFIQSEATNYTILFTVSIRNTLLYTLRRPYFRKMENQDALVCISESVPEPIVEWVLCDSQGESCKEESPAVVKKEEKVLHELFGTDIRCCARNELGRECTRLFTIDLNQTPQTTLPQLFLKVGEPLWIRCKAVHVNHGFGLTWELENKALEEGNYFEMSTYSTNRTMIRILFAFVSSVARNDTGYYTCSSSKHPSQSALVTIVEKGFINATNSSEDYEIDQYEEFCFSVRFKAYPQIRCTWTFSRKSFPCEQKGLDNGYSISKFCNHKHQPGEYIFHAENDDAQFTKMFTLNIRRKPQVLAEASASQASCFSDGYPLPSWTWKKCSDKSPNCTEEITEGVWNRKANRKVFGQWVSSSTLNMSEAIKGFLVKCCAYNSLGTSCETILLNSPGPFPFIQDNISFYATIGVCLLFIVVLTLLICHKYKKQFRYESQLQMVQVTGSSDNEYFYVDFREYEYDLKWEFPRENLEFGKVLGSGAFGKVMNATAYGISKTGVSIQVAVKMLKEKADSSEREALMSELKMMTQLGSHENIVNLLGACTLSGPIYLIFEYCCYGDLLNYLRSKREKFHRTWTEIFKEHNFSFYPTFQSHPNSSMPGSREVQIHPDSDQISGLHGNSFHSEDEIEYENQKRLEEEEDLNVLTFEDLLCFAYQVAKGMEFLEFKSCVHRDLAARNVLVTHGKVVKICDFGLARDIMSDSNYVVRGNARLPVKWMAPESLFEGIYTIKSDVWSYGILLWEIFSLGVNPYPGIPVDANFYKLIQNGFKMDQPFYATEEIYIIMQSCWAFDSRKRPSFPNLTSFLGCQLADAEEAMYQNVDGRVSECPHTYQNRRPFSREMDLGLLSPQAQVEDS
Method in brief: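 Human FLT3 kinase assayed across a dose−response series at 200 μM ATP.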

[4] = Cmax in Sprague-Dawley rat at 40 mg/kg, ip; format: ADME, organism-based; set-up: dose 40 mg/kg, route intraperitoneal; conditions: in vivo
Method in brief: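 Male Sprague−Dawley rats (200−250 g), n = 3, fasted overnight, with a femoral-vein catheter for blood sampling. Single 40 mg/kg ip dose; plasma drug levels measured by LC-MS/MS.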

[5] = system: MV4-11; assay: Antitumor activity against human MV4-11 cells xenografted in NOD-SCID mouse assessed as tumor growth inhibition at 50 mg/kg, ip once daily for 21 days measured every 3 days; format: functional; conditions: MV4-11, ip, route intraperitoneal, read-out: GI

Q: For `COCCOc1cc2ncnc(Sc3nc(CC(=O)Nc4cccc(Cl)c4)cs3)c2cc1OCCOC`, which IC50 [1] is on record?
A: > 10000 nM

Q: And the IC50 [2]?
A: 3200 nM

Q: Which IC50 [1] does the source give for `COc1cc2ncnc(Sc3nccs3)c2cc1OCCN1CCCC1` here?
A: > 10000 nM

Q: What about the IC50 [2] of the same molecule?
A: 1240 nM

Q: For `COc1cc2ncnc(Sc3nc(C)c(CC(=O)Nc4ccc(NC(C)=O)cc4)s3)c2cc1OC`, which IC50 [1] is on record?
A: > 10000 nM

Q: And the IC50 [2]?
A: > 5000 nM

Q: For `COc1cc2ncnc(Sc3nncs3)c2cc1OC`, which IC50 [3] is on record?
A: 9 nM

Q: What about the IC50 [1] of the same molecule?
A: > 10000 nM

Q: And the IC50 [2]?
A: 1200 nM

Q: With `COc1cc2c(Sc3nccs3)ncnc2cc1OCCCN1CCOCC1` as the molecule, how does the IC50 [1] read?
A: > 10000 nM

Q: And the IC50 [2]?
A: 1150 nM

Q: With `COCCOc1cc2ncnc(Sc3nc(C)c(CC(=O)Nc4nc5ccc(OC)cc5s4)s3)c2cc1OCCOC` as the molecule, how does the IC50 [1] read?
A: > 10000 nM

Q: And the IC50 [2]?
A: 1900 nM

Q: Which results are given for `COc1cc2ncnc(Sc3nccs3)c2cc1OCCN1CCOCC1`?
A: IC50 [1]: > 10000 nM; IC50 [2]: 2950 nM

Q: Which results are given for `COCCOc1cc2ncnc(Sc3nnc(NC(=O)Nc4cccc(Br)c4)s3)c2cc1OCCOC`?
A: IC50 [1]: > 10000 nM; IC50 [2]: 22 nM

Q: With `COCCOc1cc2ncnc(Sc3nc(C)c(CC(=O)Nc4cccc(Cl)c4)s3)c2cc1OCCOC` as the molecule, how does the IC50 [1] read?
A: > 10000 nM

Q: And the IC50 [2]?
A: 210 nM

Q: What does the source list for `COc1cc2ncnc(Sc3nccs3)c2cc1OCCCN(C)C`?
A: IC50 [1]: > 10000 nM; IC50 [2]: 1130 nM

Q: Which IC50 [1] does the source give for `COCCOc1cc2ncnc(Sc3nnc(NC(=O)Nc4cccc(Cl)c4)s3)c2cc1OCCOC` here?
A: > 10000 nM

Q: What about the IC50 [2] of the same molecule?
A: 20 nM

Q: Which IC50 [1] does the source give for `COCCOc1cc2ncnc(Sc3nc(CC(=O)Nc4cc(C)cc(C)c4)cs3)c2cc1OCCOC` here?
A: > 10000 nM

Q: What about the IC50 [2] of the same molecule?
A: 9040 nM

Q: For `COCCOc1cc2ncnc(Sc3nnc(NC(C)=O)s3)c2cc1OCCOC`, which IC50 [1] is on record?
A: > 10000 nM

Q: And the IC50 [2]?
A: > 11000 nM

Q: For `COCCOc1cc2ncnc(Sc3nc(C)c(CC(=O)Nc4ccc(C(F)(F)F)cc4)s3)c2cc1OCCOC`, which IC50 [1] is on record?
A: > 10000 nM

Q: What about the IC50 [2] of the same molecule?
A: 27 nM

Q: For `COCCOc1cc2ncnc(Sc3nc(C)c(CC(=O)NC4CC4)s3)c2cc1OCCOC`, which IC50 [1] is on record?
A: > 10000 nM

Q: What about the IC50 [2] of the same molecule?
A: 2420 nM

Q: Which IC50 [1] does the source give for `COCCOc1cc2ncnc(Sc3nc(CC(=O)Nc4cccc(C(F)(F)F)c4)cs3)c2cc1OCCOC` here?
A: > 10000 nM

Q: What about the IC50 [2] of the same molecule?
A: 830 nM

Q: With `COc1cc2ncnc(Sc3nccs3)c2cc1OC` as the molecule, how does the IC50 [3] read?
A: 7 nM

Q: What about the IC50 [1] of the same molecule?
A: > 10000 nM

Q: And the IC50 [2]?
A: 1140 nM

Q: Which results are given for `COCCOc1cc2ncnc(Sc3nc(CC(=O)Nc4ccc(C(F)(F)F)cc4)cs3)c2cc1OCCOC`?
A: IC50 [1]: > 10000 nM; IC50 [2]: 2880 nM

Q: Which IC50 [1] does the source give for `COc1cc2ncnc(Sc3nccs3)c2cc1OCCCN1CCOCC1` here?
A: > 10000 nM

Q: And the IC50 [2]?
A: 1020 nM

Q: With `COCCOc1cc2ncnc(Sc3nc(C)c(CC(=O)Nc4cccc(C(F)(F)F)c4)s3)c2cc1OCCOC` as the molecule, how does the IC50 [1] read?
A: > 10000 nM

Q: And the IC50 [2]?
A: 25 nM

Q: Which IC50 [1] does the source give for `COc1cc2ncnc(Sc3nc(C)c(CC(=O)NCc4ccc(Cl)cc4)s3)c2cc1OC` here?
A: > 10000 nM

Q: And the IC50 [2]?
A: > 10000 nM

Q: Which IC50 [1] does the source give for `COCCOc1cc2ncnc(Sc3nnc(NC(=O)Nc4cccc(F)c4)s3)c2cc1OCCOC` here?
A: > 10000 nM

Q: What about the IC50 [2] of the same molecule?
A: 400 nM

Q: Which IC50 [1] does the source give for `COc1cc2ncnc(Sc3nc(C)c(CC(=O)Nc4cccc(Cl)c4)s3)c2cc1OC` here?
A: > 10000 nM

Q: What about the IC50 [2] of the same molecule?
A: 450 nM

Q: What does the source list for `COc1cc2ncnc(Sc3nc(C)c(CC(=O)Nc4cc(Cl)cc(Cl)c4)s3)c2cc1OC`?
A: IC50 [1]: > 10000 nM; IC50 [2]: 1400 nM

Q: Which results are given for `C=CC(=O)Nc1nnc(Sc2ncnc3cc(OCCCN4CCOCC4)ccc23)s1`?
A: IC50 [1]: > 10000 nM; IC50 [2]: 6000 nM

Q: Which results are given for `COCCOc1cc2ncnc(Sc3nccs3)c2cc1OCCOC`?
A: IC50 [1]: > 10000 nM; IC50 [2]: 1400 nM

Q: For `COc1cc2ncnc(Sc3nc(C)c(CC(=O)Nc4cccc(C(F)(F)F)c4)s3)c2cc1OC`, which IC50 [1] is on record?
A: > 10000 nM

Q: What about the IC50 [2] of the same molecule?
A: 20 nM

Q: Which results are given for `C#Cc1cccc(NC(=O)Nc2nnc(Sc3ncnc4cc(OCCCN5CCOCC5)ccc34)s2)c1`?
A: IC50 [3]: 6 nM; Cmax [4]: 2740 ng/mL; IC50 [1]: > 10000 nM; IC50 [2]: 0.3 nM; inhibition in vivo at 50 mg/kg [5]: < 50%

Q: For `O=C(Nc1ccccc1)Nc1nnc(Sc2ncnc3cc(OCCCN4CCOCC4)ccc23)s1`, which IC50 [1] is on record?
A: > 10000 nM

Q: What about the IC50 [2] of the same molecule?
A: 10 nM

Q: Which results are given for `COc1cc2c(Sc3nccs3)ncnc2cc1OCCN1CCCCC1`?
A: IC50 [1]: > 10000 nM; IC50 [2]: 1500 nM

Q: With `COc1cc2ncnc(Sc3nc(C)cs3)c2cc1OC` as the molecule, how does the IC50 [1] read?
A: > 10000 nM

Q: And the IC50 [2]?
A: 3680 nM

Q: With `COc1cc2c(N3CCN(C(=O)Nc4ccc(OC(C)C)cc4)CC3)ncnc2cc1OCCCN1CCCCC1` [TANDUTINIB] as the molecule, how does the IC50 [2] read?
A: 55 nM

Q: With `COc1cc2c(Sc3nccs3)ncnc2cc1OCCN1CCCC1` as the molecule, how does the IC50 [1] read?
A: > 10000 nM

Q: What about the IC50 [2] of the same molecule?
A: 1600 nM

Q: Which IC50 [1] does the source give for `COc1cc2ncnc(Sc3nccs3)c2cc1OCCN1CCCCC1` here?
A: > 10000 nM

Q: What about the IC50 [2] of the same molecule?
A: 1610 nM

Q: Which IC50 [1] does the source give for `O=C(Nc1cccc(Cl)c1)Nc1nnc(Sc2ncnc3cc(OCCCN4CCOCC4)ccc23)s1` here?
A: > 10000 nM

Q: What about the IC50 [2] of the same molecule?
A: 12 nM

Q: For `CCN(CC)CCNC(=O)c1c(C)[nH]c(/C=C2\C(=O)Nc3ccc(F)cc32)c1C` [SUNITINIB], which IC50 [2] is on record?
A: 3 nM

Q: With `COCCOc1cc2ncnc(Sc3nnc(NC(=O)Nc4ccc(C)cc4)s3)c2cc1OCCOC` as the molecule, how does the IC50 [1] read?
A: > 10000 nM

Q: What about the IC50 [2] of the same molecule?
A: 22 nM

Q: Which IC50 [1] does the source give for `COCCOc1cc2ncnc(Sc3nnc(NC(=O)Nc4ccc(C(F)(F)F)cc4)s3)c2cc1OCCOC` here?
A: > 10000 nM

Q: What about the IC50 [2] of the same molecule?
A: 300 nM

Q: Which IC50 [1] does the source give for `C#Cc1cccc(NC(=O)Nc2nnc(Sc3ncnc4cc(OCCOC)c(OCCOC)cc34)s2)c1` here?
A: > 10000 nM

Q: What about the IC50 [2] of the same molecule?
A: 5 nM

Q: What about the inhibition in vivo at 50 mg/kg [5] of the same molecule?
A: < 50%

Q: Which results are given for `COc1cc2c(Sc3nccs3)ncnc2cc1OCCN1CCOCC1`?
A: IC50 [1]: > 10000 nM; IC50 [2]: 3000 nM

Q: For `C=CC(=O)Nc1nnc(Sc2ncnc3cc(OCCOC)c(OCCOC)cc23)s1`, which IC50 [1] is on record?
A: > 10000 nM

Q: And the IC50 [2]?
A: > 10000 nM

Q: Which IC50 [1] does the source give for `COCCOc1cc2ncnc(Sc3nncs3)c2cc1OCCOC` here?
A: > 10000 nM

Q: And the IC50 [2]?
A: 1350 nM

Q: Which results are given for `COCCOc1cc2ncnc(Sc3nc(C)c(CC(=O)Nc4cc(C)cc(C)c4)s3)c2cc1OCCOC`?
A: IC50 [1]: > 10000 nM; IC50 [2]: 625 nM
